Test results reported in ChEMBL document CHEMBL1136707, “From pure FPP to mixed FPP and CAAX competitive inhibitors of farnesyl protein transferase” (Bioorg Med Chem Lett, 2003).
One block for each compound: values may come before it.

Assays:
[1] = biological target: Protein farnesyltransferase (Bos taurus, UniProt P29702+P49355); assay: In vitro inhibition of bovine Farnesyl transferase; type: protein-complex assay
In short: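 Purified bovine FPTase, assayed as in ref 15, with dansyl-GCVLS peptide and FPP as substrates, both at […].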

[2] = biological target: T1, Protein farnesyltransferase (Bos taurus) (UniProt P29702+P49355); assay: Inhibition of FPTase at 10 nM using 20 uM FPP as substrate; type: protein-complex assay
In short: (§1)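 FPP-dependence study using purified bovine FPTase. Dansyl-GCVLS peptide was held at a fixed level of […] while FPP concentration was varied. Inhibitor was tested at a single fixed concentration, and the read-out was percent inhibition of farnesylation.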

[3] = biological target: T1, Protein farnesyltransferase (Bos taurus); assay: Inhibition of FPTase at 10 nM using 0.5 uM FPP as substrate; type: protein-complex assay; in short: as §1
[4] = biological target: Protein farnesyltransferase (Homo sapiens, UniProt P49354+P49356); assay: Inhibition of farnesylation of H-Ras in DLD-1 cells; type: functional, cell-based
[5] = biological target: T1, Protein farnesyltransferase (Bos taurus); assay: Inhibition of FPTase at 10 nM using 0.5 uM Dansyl-GCVLS; type: protein-complex assay
In short: (§2)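 Peptide-dependence study using purified bovine FPTase. Dansyl-GCVLS substrate concentration was varied with the inhibitor at a single fixed concentration, and activity was reported as percent enzyme inhibition.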

[6] = biological target: T1, Protein farnesyltransferase (Bos taurus); assay: Inhibition of FPTase at 10 nM using 1 uM FPP as substrate; type: protein-complex assay; in short: as §1
[7] = biological target: T1, Protein farnesyltransferase (Bos taurus); assay: Inhibition of FPTase at 10 nM using 2 uM FPP as substrate; type: protein-complex assay; in short: as §1
[8] = biological target: T1, Protein farnesyltransferase (Bos taurus); assay: Inhibition of FPTase at 10 nM using 5 uM FPP as substrate; type: protein-complex assay; in short: as §1
[9] = biological target: T1, Protein farnesyltransferase (Bos taurus); assay: Inhibition of FPTase at 100 nM using 5 uM Dansyl-GCVLS; type: protein-complex assay; in short: as §2
[10] = biological target: T1, Protein farnesyltransferase (Bos taurus); assay: Inhibition of FPTase at 10 nM using 2 uM Dansyl-GCVLS; type: protein-complex assay; in short: as §2
[11] = biological target: T1, Protein farnesyltransferase (Bos taurus); assay: Inhibition of FPTase at 10 nM using 1 uM Dansyl-GCVLS; type: protein-complex assay; in short: as §2
[12] = biological target: T1, Protein farnesyltransferase (Bos taurus); assay: Inhibition of FPTase at 10 nM using 20 uM Dansyl-GCVLS; type: protein-complex assay; in short: as §2
[13] = biological target: T1, Protein farnesyltransferase (Bos taurus); assay: Inhibition of FPTase at 10 nM using 10 uM Dansyl-GCVLS; type: protein-complex assay; in short: as §2
[14] = biological target: T1, Protein farnesyltransferase (Bos taurus); assay: Inhibition of FPTase at 10 nM using 10 uM FPP as substrate; type: protein-complex assay; in short: as §1
[15] = biological target: T1, Protein farnesyltransferase (Bos taurus); assay: Inhibition of FPTase at 100 nM using 2 uM FPP as substrate; type: protein-complex assay; in short: as §1
[16] = biological target: T1, Protein farnesyltransferase (Bos taurus); assay: Inhibition of FPTase at 100 nM using 0.5 uM FPP as substrate
[17] = biological target: T1, Protein farnesyltransferase (Bos taurus); assay: Inhibition of FPTase at 100 nM using 5 uM FPP as substrate; type: protein-complex assay; in short: as §1
[18] = biological target: T1, Protein farnesyltransferase (Bos taurus); assay: Inhibition of FPTase at 100 nM using 20 uM FPP as substrate; type: protein-complex assay; in short: as §1
[19] = biological target: T1, Protein farnesyltransferase (Bos taurus); assay: Inhibition of FPTase at 100 nM using 20 uM Dansyl-GCVLS; type: protein-complex assay; in short: as §2
[20] = biological target: T1, Protein farnesyltransferase (Bos taurus); assay: Inhibition of FPTase at 100 nM using 0.5 uM Dansyl-GCVLS; type: protein-complex assay; in short: as §2
[21] = biological target: T1, Protein farnesyltransferase (Bos taurus); assay: Inhibition of FPTase at 100 nM using 10 uM FPP as substrate; type: protein-complex assay; in short: as §1
[22] = biological target: T1, Protein farnesyltransferase (Bos taurus); assay: Inhibition of FPTase at 100 nM using 10 uM Dansyl-GCVLS; type: protein-complex assay; in short: as §2
[23] = biological target: T1, Protein farnesyltransferase (Bos taurus); assay: Inhibition of FPTase at 100 nM using 1 uM Dansyl-GCVLS; type: protein-complex assay; in short: as §2
[24] = biological target: T1, Protein farnesyltransferase (Bos taurus); assay: Inhibition of FPTase at 100 nM using 2 uM Dansyl-GCVLS; type: protein-complex assay; in short: as §2

Structure (SMILES): CC(C)=CCC/C(C)=C/CC/C(C)=C/CC1C(=O)N(Cc2ccccc2)C(=O)N1Cc1cncn1C (stereo not drawn)
- IC50 [1]: 0.7 µM

Structure (SMILES): CC(C)=CCC/C(C)=C/CC/C(C)=C/CC(NCc1cncn1Cc1ccc(C#N)cc1)C(=O)N[C@@H](Cc1ccccc1)C(=O)O (stereo partly drawn)
- IC50 [4]: 5 µM

Structure (SMILES): CC(C)=CCC/C(C)=C/CC/C(C)=C/CC1C(=O)N(Cc2ccccc2)C(=O)N1Cc1cncn1Cc1ccc(C#N)cc1 (stereo not drawn)
- IC50 [1]: 0.2 µM

Structure (SMILES): CC(C)=CCC/C(C)=C/CC/C(C)=C/CC(NCc1cncn1C)C(=O)NCc1ccccc1 (stereo not drawn)
- IC50 [1]: > 10 µM

Structure (SMILES): CC(C)=CCC/C(C)=C/CC/C(C)=C/CC(C(=O)N[C@@H](Cc1ccccc1)C(=O)O)P(=O)(O)O (stereo partly drawn)
- inhibition [15]: 37%
- inhibition [16]: 80%
- inhibition [17]: 9%
- inhibition ([17]; in the assay text read “1 uM FPP” for “5 uM FPP”): 72%
- IC50 [4]: > 10 µM
- inhibition [18]: 10%
- inhibition [19]: 38%
- inhibition [20]: 43%
- inhibition [21]: 9%
- inhibition [22]: 33%
- inhibition [23]: 42%
- IC50 [1]: 0.083 µM
- inhibition [24]: 41%
- inhibition [9]: 34%

Results, then the compound that gave them:

- inhibition [2]: 32%
- inhibition [3]: 54%
- IC50 [4]: 1 µM
- inhibition [5]: 49%
- inhibition [6]: 55%
- inhibition [7]: 42%
- IC50 [1]: 0.006 µM
- inhibition [8]: 38%
- inhibition ([9]; 10 nM, in the assay text read “10 nM” for “100 nM”): 27%
- inhibition [10]: 38%
- inhibition [11]: 41%
- inhibition [12]: 3%
- inhibition [13]: 14%
- inhibition [14]: 36%
Structure (SMILES): CC(C)=CCC/C(C)=C/CC/C(C)=C/CC(NCc1cncn1Cc1ccc(C#N)cc1)C(=O)NCc1ccccc1 (stereo not drawn)

- IC50 [4]: > 10 µM
- IC50 [1]: 0.04 µM
Structure (SMILES): CC(C)=CCC/C(C)=C/CC/C(C)=C/CC(C(=O)NCc1ccccc1)N(Cc1cncn1Cc1ccc(C#N)cc1)S(=O)(=O)c1ccccc1 (stereo not drawn)

- IC50 [4]: 1 µM
- IC50 [1]: 0.67 µM
Structure (SMILES): CC(C)=CCC/C(C)=C/CC/C(C)=C/CC(C(=O)NCc1ccccc1)N(Cc1cncn1C)S(=O)(=O)c1ccccc1 (stereo not drawn)

- IC50 [4]: 10 µM
- IC50 [1]: 0.47 µM
Structure (SMILES): CC(C)=CCC/C(C)=C/CC/C(C)=C/CC(C(=O)N[C@@H](Cc1ccccc1)C(=O)O)N(Cc1cncn1C)S(=O)(=O)c1ccccc1 (stereo partly drawn)
